From ChEMBL document CHEMBL4033721, “Design, synthesis and evaluation of indole-2-carboxamides with pan anti-mycobacterial activity” (Bioorg Med Chem, 2017)
Converted amounts (≈) assume the structure as drawn.

Experiments:
Mycobacteroides chelonae = assay: Antimycobacterial activity against Mycobacterium chelonae ATCC 35752 after 8 days by resazurin microtiter based colorimetric assay; format: functional; conditions: ATCC 35752, 192 h
Summary of the method: (§1)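 Resazurin microtiter plate MIC, read by visual scan for growth, in Mueller Hinton II broth. Strains include clinical isolates of M. abscessus complex, M. chelonae, M. avium, M. intracellulare, M. xenopi, P. aeruginosa PAO-1 and S. aureus ATCC 25923.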

Staphylococcus aureus = assay: Antibacterial activity against Staphylococcus aureus ATCC 25923 after 8 days by resazurin microtiter based colorimetric assay; format: functional; conditions: ATCC 25923, 192 h; summary of the method: as §1
Mycobacterium avium = assay: Antimycobacterial activity against Mycobacterium avium isolate 104 after 8 days by resazurin microtiter based colorimetric assay; format: functional; conditions: isolate 104, 192 h
Summary of the method: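 M. avium 104 MICs were read by resazurin microtiter colorimetric assay in 96-well plates, with growth scored visually, in Mueller Hinton II medium.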

[1] = Selectivity index, ratio of TD50 for human THP1 cells to MIC for Mycobacterium massiliense isolate CRM0019; format: toxicity; conditions: THP-1 cells, read-out: Selectivity Index
Summary of the method: (§2)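 Ratio of THP-1 cytotoxicity to resazurin-assay MIC. Cytotoxicity: THP-1 cells were differentiated with 80 nM PMA overnight, plated for 24 h, then given 10-point DMSO dilutions (top 50 μM, 0.5% final DMSO) for 3 days at 37°C, 5% CO₂. ATP luminescence was read, with a staurosporine control. IC₅₀ = concentration giving 50% viability, from a Levenberg–Marquardt curve fit.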

[2] = Antimycobacterial activity against Mycobacterium massiliense isolate CRM0019 after 8 days by resazurin microtiter based colorimetric assay; format: functional, Mycobacterium abscessus subsp. massiliense; conditions: Mycobacteroides abscessus, isolate CRM0019, 192 h; summary of the method: as §1
[3] = Selectivity index, ratio of TD50 for human THP1 cells to MIC for Mycobacterium bolletii ATCC 14472; format: toxicity; conditions: THP-1 cells, read-out: Selectivity Index; summary of the method: as §2
[4] = system: Mycobacteroides abscessus; assay: Antimycobacterial activity against Mycobacterium abscessus isolate DCI 21 after 8 days by resazurin microtiter based colorimetric assay; format: functional; conditions: isolate DCI 21, 192 h; summary of the method: as §1
[5] = Antimycobacterial activity against Mycobacterium bolletii ATCC 14472 after 8 days by resazurin microtiter based colorimetric assay; format: functional; conditions: Mycobacteroides abscessus, ATCC 14472, 192 h; summary of the method: as §1
Pseudomonas aeruginosa = assay: Antibacterial activity against Pseudomonas aeruginosa PAO1 after 8 days by resazurin microtiter based colorimetric assay; format: functional; conditions: PAO1, 192 h; summary of the method: as §1
Mycobacterium xenopi = assay: Antimycobacterial activity against wild type Mycobacterium xenopi isolate 4042 after 8 days by resazurin microtiter based colorimetric assay; format: functional; conditions: isolate 4042, 192 h; summary of the method: as §1
[6] = Antimycobacterial activity against Mycobacterium massiliense isolate CIP108297 after 8 days by resazurin microtiter based colorimetric assay; format: functional, Mycobacterium abscessus subsp. massiliense; conditions: Mycobacteroides abscessus, isolate CIP108297, 192 h; summary of the method: as §1
[7] = Cytotoxicity against human THP1 cells assessed as reduction in cell viability after 3 days by CellTiter-Glo based luminescence assay; conditions: THP-1 cells, read-out: TD50
Summary of the method: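 THP-1 cells in complete RPMI, made macrophage-like with 80 nM PMA overnight at 37°C, 5% CO2, then seeded and cultured 24 h. Cells got 10-point DMSO serial dilutions (top 50 µM, final DMSO 0.5%) for 3 days, with staurosporine as control. Viability read by CellTiter-Glo luminescence. IC50 (50% viability) came from a Levenberg–Marquardt curve fit.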

[8] = system: Mycobacterium abscessus subsp. massiliense; assay: Inhibition of MmpL3 in Mycobacterium massiliense isolate 1513 assessed as reduction in trehalose monomycolate by measuring decrease in mycolic acid transfer to cell envelope after 16 hrs using [1,2-14C]acetate labeled compounds by TLC analysis
Summary of the method: (§3)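 Lipids were run on TLC in CHCl3:CH3OH:H2O 20:4:0.5. Cell wall-bound MAMEs were run in n-hexane:ethyl acetate 95:5, developed three times. Phosphorimaging read-out gave TMM/TDM ratios and MAME radioactivity relative to untreated control.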

[9] = system: Mycobacterium abscessus subsp. massiliense; assay: Inhibition of MmpL3 in Mycobacterium massiliense isolate 1513 assessed as reduction in arabinogalactan after 16 hrs using [1,2-14C]acetate labeled compounds by TLC analysis; summary of the method: as §3
[10] = system: Mycolicibacterium smegmatis; assay: Antimycobacterial activity against Mycobacterium smegmatis isolate MC2 155 after 8 days by resazurin microtiter based colorimetric assay; format: functional; conditions: str. MC2 155, 192 h
[11] = system: Mycobacterium tuberculosis; assay: Antimycobacterial activity against Mycobacterium tuberculosis H37Rv MC2-6206 after 8 days by resazurin microtiter based colorimetric assay; format: functional; conditions: H37Rv MC2-6206, 192 h
Summary of the method: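 MIC was measured by resazurin microtiter colorimetric assay with visual growth scoring. Medium was 7H9-ADC–0.05% tyloxapol with 0.2% casaminoacids, 48 µg/ml pantothenate and 50 µg/ml L-leucine.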

[12] = Selectivity index, ratio of TD50 for human THP1 cells to MIC for Mycobacterium tuberculosis H37Rv MC2-6206; format: toxicity; conditions: THP-1 cells, read-out: Selectivity Index; summary of the method: as §2
[13] = system: Mycobacterium abscessus subsp. massiliense; assay: Inhibition of MmpL3 in Mycobacterium massiliense isolate 1513 assessed as reduction in trehalose dimycolate after 16 hrs using [1,2-14C]acetate labeled compounds by TLC analysis; summary of the method: as §3
[14] = system: Mycobacterium avium-intracellulare; assay: Antimycobacterial activity against Mycobacterium avium-intracellulare isolate 1956 after 8 days by resazurin microtiter based colorimetric assay; format: functional; conditions: isolate 1956, 192 h; summary of the method: as §1
[15] = system: Mycobacteroides abscessus; assay: Antimycobacterial activity against Mycobacterium abscessus ATCC 19977 after 8 days by resazurin microtiter based colorimetric assay; format: functional; conditions: ATCC 19977, 192 h; summary of the method: as §1
[16] = Selectivity index, ratio of TD50 for human THP1 cells to MIC for Mycobacterium abscessus isolate DCI 21; format: toxicity; conditions: THP-1 cells, read-out: Selectivity Index; summary of the method: as §2
[17] = Selectivity index, ratio of TD50 for human THP1 cells to MIC for Mycobacterium chelonae ATCC 35752; format: toxicity; conditions: THP-1 cells, read-out: Selectivity Index; summary of the method: as §2
[18] = system: Mycobacteroides abscessus; assay: Bactericidal activity against Mycobacterium abscessus after 8 days by resazurin microtiter based colorimetric assay; format: functional
Summary of the method: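 MBC90 found by subculturing from the MIC wells onto 7H11 agar. Value is the lowest concentration cutting CFU by 90% versus the inoculum.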

Structure (SMILES)	MIC (Mycobacteroides chelonae)	MIC (Staphylococcus aureus)	selectivity ratio [1]	MIC [2]	selectivity ratio [3]	MIC [4]	MIC [5]	MIC (Pseudomonas aeruginosa)	MIC (Mycobacterium xenopi)	MIC [6]	CC50 at 72 h [7]	inhibition [8]	inhibition [9]	MIC [10]	MIC [11]	selectivity ratio [12]	inhibition [13]	MIC [14]	MIC [15]	selectivity ratio [16]	also measured
Cc1cc(C)c2cc(C(=O)N[C@@H]3C[C@@H]4C[C@H]([C@H]3C)C4(C)C)[nH]c2c1	0.125 µg/mL (≈ 0.385 µM)	> 160 µg/mL	> 130	0.125 µg/mL (≈ 0.385 µM)	> 130	0.125 µg/mL (≈ 0.385 µM)	0.125 µg/mL (≈ 0.385 µM)	> 160 µg/mL	0.25 to 1 µg/mL (≈ 0.77 to 3.08 µM)	0.125 µg/mL (≈ 0.385 µM)	> 16.2 µg/mL	Dose-dependent effect	Dose-dependent effect	1.25 to 2.5 µg/mL (≈ 3.85 to 7.7 µM)	0.0195 µg/mL (≈ 0.0601 µM)	> 830	Dose-dependent effect	2 µg/mL (≈ 6.16 µM)	0.125 µg/mL (≈ 0.385 µM)	> 130	MIC (Mycobacterium avium): 2 µg/mL (≈ 6.16 µM); selectivity ratio [17]: > 130
O=C(NC12CC3CC(CC(C3)C1)C2)c1cc2ccccc2[nH]1	0.25 µg/mL (≈ 0.849 µM)	> 160 µg/mL	> 58	0.25 µg/mL (≈ 0.849 µM)	> 58	0.25 µg/mL (≈ 0.849 µM)	0.25 µg/mL (≈ 0.849 µM)	> 160 µg/mL	0.5 to 1 µg/mL (≈ 1.7 to 3.4 µM)	0.5 µg/mL (≈ 1.7 µM)	> 14.7 µg/mL	Dose-dependent effect	Dose-dependent effect	1.56 µg/mL (≈ 5.3 µM)	0.2 µg/mL (≈ 0.679 µM)	> 73	Dose-dependent effect	8 µg/mL (≈ 27.2 µM)	0.25 µg/mL (≈ 0.849 µM)	> 58	MIC (Mycobacterium avium): 8 µg/mL (≈ 27.2 µM); selectivity ratio [17]: > 58
C[C@@H]1[C@H]2C[C@@H](C[C@H]1NC(=O)c1cc3ccccc3[nH]1)C2(C)C	< 0.06 µg/mL	40 µg/mL (≈ 135 µM)	188	0.06 µg/mL (≈ 0.202 µM)	92	0.5 µg/mL (≈ 1.69 µM)	0.12 µg/mL (≈ 0.405 µM)	> 160 µg/mL	0.5 to 1 µg/mL (≈ 1.69 to 3.37 µM)	0.06 µg/mL (≈ 0.202 µM)	11.3 µg/mL (≈ 38.1 µM)	Dose-dependent effect	Dose-dependent effect	0.78 µg/mL (≈ 2.63 µM)	0.05 µg/mL (≈ 0.169 µM)	226	Dose-dependent effect	8 µg/mL (≈ 27 µM)	0.12 µg/mL (≈ 0.405 µM)	22.6	MBC90 [18]: 0.06 µg/mL (≈ 0.202 µM); MIC (Mycobacterium avium): 8 µg/mL (≈ 27 µM); selectivity ratio [17]: > 188
Cc1cc(C)c2cc(C(=O)NC3CCCCCCC3)[nH]c2c1	0.063 µg/mL (≈ 0.211 µM)	> 160 µg/mL	> 1910	0.0078 µg/mL (≈ 0.0261 µM)	> 3820	0.0078 µg/mL (≈ 0.0261 µM)	0.0039 µg/mL (≈ 0.0131 µM)	> 160 µg/mL	0.25 µg/mL (≈ 0.838 µM)	0.031 µg/mL (≈ 0.104 µM)	> 14.9 µg/mL	Dose-dependent effect	Dose-dependent effect	0.313 to 0.625 µg/mL (≈ 1.05 to 2.09 µM)	0.0195 µg/mL (≈ 0.0653 µM)	> 764	Dose-dependent effect	1 µg/mL (≈ 3.35 µM)	0.063 µg/mL (≈ 0.211 µM)	> 1910	MBC90 [18]: 0.015 µg/mL (≈ 0.0503 µM); selectivity ratio [17]: > 236
